Laboratory results reported in ChEMBL document CHEMBL3872255, “Design, synthesis and analgesic/anti-inflammatory evaluation of novel diarylthiazole and diarylimidazole derivatives towards selective COX-1 inhibitors with better gastric profile” (Bioorg Med Chem, 2017).
One block for each compound: values may come before it. Activity calls are given as the source filed them. The rule behind the calls is not given here.

Tests used:
[1] = biological target: T1, Prostaglandin G/H synthase 1 (Ovis aries, UniProt P05979); experiment: Inhibition of ovine COX-1 assessed as reduction in oxidation of TMPD using arachidonic acid as substrate preincubated for 5 mins followed by substrate and TMPD addition measured after 5 mins by colorimetric assay
T1 sequence (P05979 whole entry): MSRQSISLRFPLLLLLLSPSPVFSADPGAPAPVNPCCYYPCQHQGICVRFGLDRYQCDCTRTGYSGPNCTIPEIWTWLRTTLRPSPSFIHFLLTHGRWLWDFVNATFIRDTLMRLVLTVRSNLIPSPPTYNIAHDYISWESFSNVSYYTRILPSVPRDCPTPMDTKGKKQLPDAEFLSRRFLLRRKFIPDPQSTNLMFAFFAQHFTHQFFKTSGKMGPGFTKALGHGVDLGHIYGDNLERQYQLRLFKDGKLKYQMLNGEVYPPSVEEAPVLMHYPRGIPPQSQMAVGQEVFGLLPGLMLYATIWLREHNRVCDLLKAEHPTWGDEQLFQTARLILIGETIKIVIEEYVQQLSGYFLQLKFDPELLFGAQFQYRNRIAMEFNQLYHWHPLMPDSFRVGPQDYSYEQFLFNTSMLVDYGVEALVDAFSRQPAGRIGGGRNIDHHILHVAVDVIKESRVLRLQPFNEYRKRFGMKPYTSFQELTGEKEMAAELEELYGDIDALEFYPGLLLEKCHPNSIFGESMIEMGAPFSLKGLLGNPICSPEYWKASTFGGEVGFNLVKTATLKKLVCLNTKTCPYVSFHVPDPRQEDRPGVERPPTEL

Rattus norvegicus [2] = experiment: Anti-inflammatory activity against carrageenan-induced paw edema in albino rat assessed as paw thickness at 100 mg/kg, po pretreated for 1 hr followed by carrageenan challenge measured at 1 hr post carrageenan challenge (reference value: 0.394 +/- 0.220 mm); format: functional
Rattus norvegicus [3] = experiment: Anti-inflammatory activity against carrageenan-induced paw edema in albino rat assessed as paw thickness at 100 mg/kg, po pretreated for 1 hr followed by carrageenan challenge measured at 3 hrs post carrageenan challenge (reference value: 0.401 +/- 0.019 mm); format: functional
Rattus norvegicus [4] = experiment: Anti-inflammatory activity against carrageenan-induced paw edema in albino rat assessed as paw thickness at 100 mg/kg, po pretreated for 1 hr followed by carrageenan challenge measured at 7 hrs post carrageenan challenge (reference value: 0.464 +/- 0.023 mm); format: functional
Rattus norvegicus [5] = experiment: Anti-inflammatory activity against carrageenan-induced paw edema in albino rat assessed as inhibition of paw edema at 100 mg/kg, po pretreated for 1 hr followed by carrageenan challenge measured after 1 to 7 hrs relative to control; format: functional
Mus musculus [6] = species on record: Mus musculus; experiment: Analgesic activity in mouse assessed as decrease in number of acetic acid-induced writhing pretreated for 1 hr followed by acetic acid challenge measured between 5 to 20 mins after acetic acid injection; format: functional
Procedure, shortened: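 Groups of five mice received test compound; 1 h later, 0.6% acetic acid (0.01 ml/g) was injected intraperitoneally. Writhes were counted for 15 min, from minute 5 to 20 after injection. Activity was taken as the reduction in writhing count. Diclofenac 6 mg/kg was the reference. Data are mean ± S.D., N=5, analysed by one-way ANOVA with Dunnett test.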

Mus musculus [7] = species on record: Mus musculus; experiment: Analgesic activity in mouse assessed as number of acetic acid-induced writhing pretreated for 1 hr followed by acetic acid challenge measured between 5 to 20 mins after acetic acid injection; format: functional
Procedure, shortened: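 Groups of five mice. Test compound given 1 h before i.p. injection of 0.6% acetic acid, 0.01 ml/g. Writhing movements counted for 15 min, from the 5th to the 20th min after injection. Diclofenac 6 mg/kg served as reference. Activity is taken as the reduction in number of writhings; mean ± S.D., N=5.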

Rattus norvegicus [8] = experiment: Anti-inflammatory activity against carrageenan-induced paw edema in albino rat assessed as paw thickness at 60 mg/kg, po pretreated for 1 hr followed by carrageenan challenge measured at 1 hr post carrageenan challenge (reference value: 0.394 +/- 0.220 mm); format: functional
Rattus norvegicus [9] = experiment: Anti-inflammatory activity against carrageenan-induced paw edema in albino rat assessed as paw thickness at 60 mg/kg, po pretreated for 1 hr followed by carrageenan challenge measured at 3 hrs post carrageenan challenge (reference value: 0.401 +/- 0.019 mm); format: functional
Rattus norvegicus [10] = experiment: Anti-inflammatory activity against carrageenan-induced paw edema in albino rat assessed as paw thickness at 60 mg/kg, po pretreated for 1 hr followed by carrageenan challenge measured at 7 hrs post carrageenan challenge (reference value: 0.464 +/- 0.023 mm); format: functional
Rattus norvegicus [11] = experiment: Anti-inflammatory activity against carrageenan-induced paw edema in albino rat assessed as inhibition of paw edema at 60 mg/kg, po pretreated for 1 hr followed by carrageenan challenge measured after 1 to 7 hrs relative to control; format: functional
[12] = Ulcerogenic effect in albino rat assessed as ulcer index […], po administered 2 to 3 days; format: toxicity, organism-based; conditions: in vivo
Procedure, shortened: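 Rats were fasted 2 h, fed 2 h, then fasted 20 h, with further doses on days 2 and 3. Stomachs were rinsed in 0.9% saline and lesions scored 0-4. Ulcer index = %incidence/10 + average severity + average ulcer number.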

SMILES: CN1CCN(C(=O)Cn2cnc(-c3ccccc3)c2-c2ccccc2)CC1
IC50 [1]: 4.17 µM
Activity (Rattus norvegicus [2]): 0.147 mm
Activity (Rattus norvegicus [3]): 0.168 mm
Activity (Rattus norvegicus [4]): 0.182 mm
inhibition in vivo at 100 mg/kg (Rattus norvegicus [5]): 60.5%
Activity (Mus musculus [6]): Active

SMILES: O=C(O)Cc1ccccc1Nc1c(Cl)cccc1Cl [DICLOFENAC]
Activity (Mus musculus [7]): 24
Activity (Rattus norvegicus [8]): 0.09 mm
Activity (Rattus norvegicus [9]): 0.06 mm
Activity (Rattus norvegicus [10]): 0.04 mm
inhibition in vivo at 60 mg/kg (Rattus norvegicus [11]): 84.5%

SMILES: O=C(O)CNc1nc(-c2ccccc2)c(-c2ccccc2)s1
IC50 [1]: 0.42 µM
Activity (Rattus norvegicus [2]): 0.166 mm
Activity (Rattus norvegicus [3]): 0.185 mm
Activity (Rattus norvegicus [4]): 0.231 mm
inhibition in vivo at 100 mg/kg (Rattus norvegicus [5]): 54%
UI [12]: 9.39

IC50 [1]: 8.51 µM
SMILES: O=C(Cn1cnc(-c2ccccc2)c1-c1ccccc1)N1CCCCC1

SMILES: COc1ccc(-c2ncn(CC(=O)O)c2-c2ccc(OC)cc2)cc1
IC50 [1]: 0.54 µM
Activity (Mus musculus [7]): 10.67 - 14.4
Activity (Rattus norvegicus [2]): 0.149 mm
Activity (Rattus norvegicus [3]): 0.18 mm
Activity (Rattus norvegicus [4]): 0.215 mm
inhibition in vivo at 100 mg/kg (Rattus norvegicus [5]): 57%
UI [12]: 9.75

IC50 [1]: 6.01 µM
SMILES: COc1ccc(-c2nc(NCC(=O)N3CCCCC3)sc2-c2ccc(OC)cc2)cc1

SMILES: O=C(Cn1cnc(-c2ccccc2)c1-c1ccccc1)N1CCOCC1
IC50 [1]: 6.32 µM
Activity (Rattus norvegicus [2]): 0.166 mm
Activity (Rattus norvegicus [3]): 0.186 mm
Activity (Rattus norvegicus [4]): 0.218 mm
inhibition in vivo at 100 mg/kg (Rattus norvegicus [5]): 54.5%
Activity (Mus musculus [6]): Active

SMILES: CN1CCN(C(=O)CNc2nc(-c3ccccc3)c(-c3ccccc3)s2)CC1
IC50 [1]: 3.04 µM
Activity (Rattus norvegicus [2]): 0.173 mm
Activity (Rattus norvegicus [3]): 0.197 mm
Activity (Rattus norvegicus [4]): 0.205 mm
inhibition in vivo at 100 mg/kg (Rattus norvegicus [5]): 54.3%
Activity (Mus musculus [6]): Active

SMILES: COc1ccc(-c2nc(NCC(=O)N3CCOCC3)sc2-c2ccc(OC)cc2)cc1
IC50 [1]: 4.01 µM
Activity (Rattus norvegicus [2]): 0.17 mm
Activity (Rattus norvegicus [3]): 0.19 mm
Activity (Rattus norvegicus [4]): 0.213 mm
inhibition in vivo at 100 mg/kg (Rattus norvegicus [5]): 54.5%
Activity (Mus musculus [6]): Active

IC50 [1]: 7.99 µM
SMILES: O=C(CNc1nc(-c2ccccc2)c(-c2ccccc2)s1)N1CCCCC1

SMILES: O=C(CNc1nc(-c2ccccc2)c(-c2ccccc2)s1)N1CCOCC1
IC50 [1]: 5.76 µM
Activity (Rattus norvegicus [2]): 0.148 mm
Activity (Rattus norvegicus [3]): 0.167 mm
Activity (Rattus norvegicus [4]): 0.192 mm
inhibition in vivo at 100 mg/kg (Rattus norvegicus [5]): 59.8%
Activity (Mus musculus [6]): Active

SMILES: COc1ccc2c(c1)c(CC(=O)O)c(C)n2C(=O)c1ccc(Cl)cc1 [INDOMETHACIN]
UI [12]: 19.5

SMILES: COc1ccc(-c2ncn(CC(=O)N3CCN(C)CC3)c2-c2ccc(OC)cc2)cc1
IC50 [1]: 3.06 µM
Activity (Rattus norvegicus [2]): 0.17 mm
Activity (Rattus norvegicus [3]): 0.191 mm
Activity (Rattus norvegicus [4]): 0.152 mm
inhibition in vivo at 100 mg/kg (Rattus norvegicus [5]): 58.8%
Activity (Mus musculus [6]): Active

SMILES: O=C(O)Cn1cnc(-c2ccccc2)c1-c1ccccc1
IC50 [1]: 0.67 µM
Activity (Mus musculus [7]): 10.67 - 14.4
Activity (Rattus norvegicus [2]): 0.161 mm
Activity (Rattus norvegicus [3]): 0.189 mm
Activity (Rattus norvegicus [4]): 0.235 mm
inhibition in vivo at 100 mg/kg (Rattus norvegicus [5]): 53.8%
UI [12]: 13.3

SMILES: COc1ccc(-c2ncn(CC(=O)N3CCOCC3)c2-c2ccc(OC)cc2)cc1
IC50 [1]: 5.09 µM
Activity (Rattus norvegicus [2]): 0.146 mm
Activity (Rattus norvegicus [3]): 0.159 mm
Activity (Rattus norvegicus [4]): 0.19 mm
inhibition in vivo at 100 mg/kg (Rattus norvegicus [5]): 60.8%
Activity (Mus musculus [6]): Active

SMILES: COc1ccc(-c2nc(NCC(=O)N3CCN(C)CC3)sc2-c2ccc(OC)cc2)cc1
IC50 [1]: 2.72 µM
Activity (Rattus norvegicus [2]): 0.144 mm
Activity (Rattus norvegicus [3]): 0.163 mm
Activity (Rattus norvegicus [4]): 0.172 mm
inhibition in vivo at 100 mg/kg (Rattus norvegicus [5]): 61.9%
Activity (Mus musculus [6]): Active

SMILES: COc1ccc(-c2nc(NCC(=O)O)sc2-c2ccc(OC)cc2)cc1
IC50 [1]: 0.32 µM
Activity (Mus musculus [7]): 10.67 - 14.4
Activity (Rattus norvegicus [2]): 0.165 mm
Activity (Rattus norvegicus [3]): 0.213 mm
Activity (Rattus norvegicus [4]): 0.251 mm
UI [12]: 8.5

IC50 [1]: 7.34 µM
SMILES: COc1ccc(-c2ncn(CC(=O)N3CCCCC3)c2-c2ccc(OC)cc2)cc1
